Consider five compounds from ChEMBL document CHEMBL3272115, “Synthesis and microbiological activities of beta-(1-chloro-2-naphthyl) alanine and beta-(1-bromo-2-naphthyl) alanine” (1976).

Assay [1] concerns Lactiplantibacillus plantarum. Description: Antimicrobial activity against Lactobacillus plantarum ATCC 8014 after 18 hrs by spectrophotometry. To be noted: ATCC 8014, 18 h. Type of assay: functional. In a few lines: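 Basal lactic-acid-bacteria medium with 0.2 µg/ml calcium pantothenate and 0.02 µg/ml pantethine; phenylalanine and tyrosine omitted, and tryptophan lowered to 3 µg/ml; for this strain, Phe and Tyr at 1 µg/ml. Aqueous stock (1 mg/ml) serially diluted, up to 200 µg/ml. Incubated at 30° for 18 h. Absorbance read at 625 nm versus an uninoculated blank. MIC from at least six repeats.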

A further assay has as its system Escherichia coli. Description: Antimicrobial activity against Escherichia coli ATCC 9723 after 16 hrs by spectrophotometry. Type of assay: functional. As to conditions: ATCC 9723, 16 h. The method, boiled down:
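Stock of 10 mg in 10 ml sterile water (slight warming), serially diluted into autoclaved medium tubes, tested up to 200 µg/ml. Incubated at 37° for 16 h after inoculation. Turbidity read at 625 nm against an uninoculated medium blank. MIC taken as the minimum inhibitory concentration, with controls and at least six repeat assays.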

Assay [2] deals with Lactiplantibacillus plantarum. Description: Antimicrobial activity against Lactobacillus plantarum ATCC 8014 after 18 hrs by spectrophotometry in presence of 40 ug/ml each of phenylalanine,tyrosine and tryptophan. It counts as functional.
Assay [3] in a line: Antimicrobial activity against Leuconostoc dextranicum ATCC 8086 after 18 hrs by spectrophotometry. Type of assay: functional, Leuconostoc mesenteroides subsp. dextranicum. To be noted: Leuconostoc mesenteroides, ATCC 8086, 18 h. The method, boiled down:
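Basal lactic-acid-bacteria medium with 0.2 µg/ml calcium pantothenate and 0.02 µg/ml pantethine; Phe and Tyr omitted, Trp at 3 µg/ml; phosphate raised fourfold and 100 µg/ml glutamine added. Aqueous stock (1 mg/ml) serially diluted, up to 200 µg/ml. Incubated at 30° for 18 h. Turbidity read at 625 nm against an uninoculated blank. MIC from at least six repeats.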

Assay [4] is described as follows: (§1) Antimicrobial activity against Leuconostoc dextranicum ATCC 8086 after 18 hrs by spectrophotometry in presence of 40 ug/ml each of phenylalanine,tyrosine and tryptophan. It counts as functional, Leuconostoc mesenteroides subsp. dextranicum. As to conditions: Leuconostoc mesenteroides, ATCC 8086, 18 h.
In assay [5] the test system is Leuconostoc mesenteroides subsp. dextranicum. The description is as §1. It counts as functional.

≈ marks a conversion by molar mass, not a printed value. Calls of active or inactive are those of the source. No cut-off for these calls is given here. Bounds are passed on as bounds.

The term MIC denotes the least concentration at which growth counts as inhibited. Take `NC(Cc1ccc(O)cc1Cl)C(=O)O` (stereo not drawn): the MIC in assay [1] was 0.6 µg/mL (≈ 2.78 µM); in the assay on Escherichia coli, 2 µg/mL (≈ 9.27 µM); in assay [2] (ATCC 8014, 18 h) it was 200 µg/mL; in assay [3], 6 µg/mL (≈ 27.8 µM); in assay [4], 200 µg/mL.

Consider `NC(Cc1ccc2ccccc2c1)C(=O)O` (stereo not drawn), for which the MIC (in assay [1]; against Escherichia coli; in assay [3]) was greater than 200 µg/mL each time.

On to `NC(Cc1ccc2ccccc2c1Br)C(=O)O` (racemic), for which the MIC (in assay [1]; in the assay on Escherichia coli; in assay [3]) was 200 µg/mL (≈ 680 µM) each time. For the same compound, the MIC result in assay [2] and in assay [5] was “Active” throughout.

For `NC(Cc1cccc2ccccc12)C(=O)O` (stereo not drawn), the MIC in assay [1] is 200 µg/mL (≈ 929 µM); in the assay on Escherichia coli, greater than 200 µg/mL; in assay [3], 200 µg/mL (≈ 929 µM). The MIC entry in assay [2] and in assay [5] was “Active” throughout.

On to `NC(Cc1ccc2ccccc2c1Cl)C(=O)O` (racemic), for which the MIC is 20 µg/mL (≈ 80.1 µM) in assay [1], greater than 200 µg/mL against Escherichia coli and 20 µg/mL (≈ 80.1 µM) in assay [3]. Moreover, the MIC result in assay [2] and in assay [5] was “Active” throughout.
